Peptide text beside a SMILES is read from it. * marks the point of attachment. Cbz = O=C(OCc1ccccc1)*
Legend:
RAW264.7 [1] = experiment: Anti-inflammatory activity against mouse RAW264.7 cells assessed as inhibition of LPS-stimulated NO production after 18 hrs by Griess reagent based assay; format: functional, cell-based; conditions: RAW264.7, 18 h
Method in brief: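 RAW264.7 cells were seeded at 2 × 10^5 cells/well in RPMI 1640 with 10% FBS (37 °C, 5% CO2) and preincubated 24 h. They were then exposed 18 h to serial dilutions up to 25 μM (DMSO stock diluted in medium) with LPS 1 μg/mL. Supernatant was mixed 1:1 with Griess reagent for 5 min, and absorbance was read at 570 nm, in triplicate. MG-132 served as positive control.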

RAW264.7 [2] = experiment: Anti-inflammatory activity against mouse RAW264.7 cells assessed as inhibition of LPS-stimulated TNFalpha production preincubated for 30 mins followed by LPS addition and measured after 24 hrs by ELISA; format: functional, cell-based
Method in brief: (§1)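 Cells kept at 37 °C in 5% CO2 with 10% heat-inactivated FBS and 1% penicillin: RAW264.7 in DMEM, THP-1 in RPMI 1640. Cells were pretreated 30 min with compound (2.5–20 μM, from DMSO solution) or dexamethasone (5 μM, positive control), then stimulated with LPS 1 μg/mL for 24 h. Supernatant TNF-α, IL-1β and PGE2 were measured by ELISA. Mean ± SD, n = 3; one-way ANOVA with Dunnett's T3 and two-tailed t test.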

RAW264.7 [3] = experiment: Anti-inflammatory activity against mouse RAW264.7 cells assessed as inhibition of LPS-stimulated IL-1beta production preincubated for 30 mins followed by LPS addition and measured after 24 hrs by ELISA; format: functional, cell-based; method in brief: as §1
RAW264.7 [4] = experiment: Anti-inflammatory activity against mouse RAW264.7 cells assessed as inhibition of LPS-stimulated PGE2 production preincubated for 30 mins followed by LPS addition and measured after 24 hrs by ELISA; format: functional, cell-based; method in brief: as §1
THP-1 [5] = experiment: Anti-inflammatory activity against human THP1 cells assessed as inhibition of LPS-stimulated TNFalpha production preincubated for 30 mins followed by LPS addition and measured after 24 hrs by ELISA; format: functional, cell-based; method in brief: as §1
THP-1 [6] = experiment: Anti-inflammatory activity against human THP1 cells assessed as inhibition of LPS-stimulated IL-1beta production preincubated for 30 mins followed by LPS addition and measured after 24 hrs by ELISA; format: functional, cell-based; method in brief: as §1
THP-1 [7] = experiment: Anti-inflammatory activity against human THP1 cells assessed as inhibition of LPS-stimulated PGE2 production preincubated for 30 mins followed by LPS addition and measured after 24 hrs by ELISA; format: functional, cell-based; method in brief: as §1
RAW264.7 [8] = experiment: Anti-inflammatory activity against mouse RAW264.7 cells assessed as inhibition of LPS-stimulated TNFalpha production at 20 uM preincubated for 30 mins followed by LPS addition and measured after 24 hrs by ELISA relative to control; format: functional; method in brief: as §1
RAW264.7 [9] = experiment: Anti-inflammatory activity against mouse RAW264.7 cells assessed as inhibition of LPS-stimulated IL-1beta production at 20 uM preincubated for 30 mins followed by LPS addition and measured after 24 hrs by ELISA relative to control; format: functional; method in brief: as §1
RAW264.7 [10] = experiment: Anti-inflammatory activity against mouse RAW264.7 cells assessed as inhibition of LPS-stimulated PGE2 production at 20 uM preincubated for 30 mins followed by LPS addition and measured after 24 hrs by ELISA relative to control; format: functional; method in brief: as §1
THP-1 [11] = experiment: Anti-inflammatory activity against human THP1 cells assessed as inhibition of LPS-stimulated TNFalpha production at 20 uM preincubated for 30 mins followed by LPS addition and measured after 24 hrs by ELISA relative to control; format: functional; method in brief: as §1
THP-1 [12] = experiment: Anti-inflammatory activity against human THP1 cells assessed as inhibition of LPS-stimulated IL-1beta production at 20 uM preincubated for 30 mins followed by LPS addition and measured after 24 hrs by ELISA relative to control; format: functional; method in brief: as §1
[13] = Cytotoxicity against mouse RAW264.7 cells assessed as cell viability up to 20 uM by MTS assay relative to control; format: cell-based; conditions: read-out: Activity
Method in brief: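 RAW264.7 macrophages were grown in DMEM with 10% heat-inactivated FBS and 1% penicillin (37 °C, 5% CO2), detached with trypsin-EDTA and seeded in 96-well plates. At 80% confluence they were treated with compound at 2.5–20 μM (dissolved in DMSO). Viability was read by MTS following the kit instructions.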

IC50 (RAW264.7 [1]) [nM] | Compound | inhibition (RAW264.7 [2]) | inhibition (RAW264.7 [3]) | inhibition (RAW264.7 [4]) | inhibition (THP-1 [5]) | inhibition (THP-1 [6]) | inhibition (THP-1 [7]) | inhibition at 20 µM (RAW264.7 [8]) [%] | inhibition at 20 µM (RAW264.7 [9]) [%] | inhibition at 20 µM (RAW264.7 [10]) [%] | inhibition at 20 µM (THP-1 [11]) [%] | inhibition at 20 µM (THP-1 [12]) [%] | viability [13] [%]
80 | CC1=C(C=O)C(C)(C)[C@H](CC[C@H]2CC[C@]3(OC2)O[C@@]2(O)CC[C@]3(C)OC2(C)C)CC1 | Dose-dependent effect | Dose-dependent effect | Dose-dependent effect | Dose-dependent effect | Dose-dependent effect | Dose-dependent effect | 70.9 | 94.3 | 92.5 | 99.9 | 99.3 | 60
160 | CC(C)C[C@@H](C=O)NC(=O)[C@H](CC(C)C)NC(=O)[C@H](CC(C)C)NC(=O)OCc1ccccc1 [MG-132] (Cbz-Leu-Leu-Leu-aldehyde) | – | – | – | – | – | – | – | – | – | – | – | –
16200 | C=C1CC[C@@H](CCO)C(C)(C)[C@H]1C/C=C1/C(=O)OC[C@@H]1O | – | – | – | – | – | – | – | – | – | – | – | –

From ChEMBL document CHEMBL4371102, “Tricholopardins A and B, Anti-inflammatory Terpenoids from the Fruiting Bodies of Tricholoma pardinum” (J Nat Prod, 2019)
